In the M2OR odorant receptor database:
Where a chain is given by its changes, count along the chain named.

Key:
Settings in all cases: stereoisomer not certain
OR4N4 (Homo sapiens) = target: T1, OR4N4 (Homo sapiens) (UniProt Q8N0Y3)
T1 sequence (whole entry): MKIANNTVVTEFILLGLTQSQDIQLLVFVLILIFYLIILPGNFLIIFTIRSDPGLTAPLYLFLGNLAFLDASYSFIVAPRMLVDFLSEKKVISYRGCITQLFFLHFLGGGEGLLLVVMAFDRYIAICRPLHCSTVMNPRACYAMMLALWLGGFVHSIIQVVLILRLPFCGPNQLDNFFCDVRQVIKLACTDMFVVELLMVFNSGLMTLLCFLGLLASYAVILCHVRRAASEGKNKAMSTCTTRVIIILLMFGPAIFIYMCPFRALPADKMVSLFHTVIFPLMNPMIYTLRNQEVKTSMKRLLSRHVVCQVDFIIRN
Procedure, shortened: (§1)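 Assay methods differ from source to source, frequently being transient luciferase assays in mammalian cell lines. For each receptor–molecule pair, the label responsive (active) applies when the original authors judged the measured signal statistically different from baseline, and non-responsive (inactive) applies otherwise.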

OR4N5 (Homo sapiens) = target: T2, OR4N5 (Homo sapiens) (UniProt Q8IXE1)
T2 sequence (whole entry): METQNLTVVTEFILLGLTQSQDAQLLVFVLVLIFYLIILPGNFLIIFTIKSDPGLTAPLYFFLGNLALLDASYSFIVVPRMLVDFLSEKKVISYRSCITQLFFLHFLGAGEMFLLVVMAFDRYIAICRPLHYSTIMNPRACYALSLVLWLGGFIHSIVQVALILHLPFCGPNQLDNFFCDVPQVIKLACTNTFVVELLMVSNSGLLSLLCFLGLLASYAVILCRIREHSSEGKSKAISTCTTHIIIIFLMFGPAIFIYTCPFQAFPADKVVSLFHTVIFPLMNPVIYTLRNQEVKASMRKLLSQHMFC
Procedure, shortened: as §1

OR4P4 (Homo sapiens) = target: T3, OR4P4 (Homo sapiens) (UniProt Q8NGL7)
T3 sequence (whole entry): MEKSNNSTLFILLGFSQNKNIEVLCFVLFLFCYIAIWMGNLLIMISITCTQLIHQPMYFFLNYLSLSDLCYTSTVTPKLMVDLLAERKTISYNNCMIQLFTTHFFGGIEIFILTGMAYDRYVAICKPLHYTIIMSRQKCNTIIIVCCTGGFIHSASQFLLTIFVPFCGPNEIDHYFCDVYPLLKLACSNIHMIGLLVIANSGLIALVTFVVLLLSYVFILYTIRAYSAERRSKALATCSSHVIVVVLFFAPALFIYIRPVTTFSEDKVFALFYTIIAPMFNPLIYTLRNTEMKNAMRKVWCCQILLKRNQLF
Procedure, shortened: as §1

OR4Q3 (Homo sapiens) = target: T4, OR4Q3 (Homo sapiens) (UniProt Q8NH05)
T4 sequence (whole entry): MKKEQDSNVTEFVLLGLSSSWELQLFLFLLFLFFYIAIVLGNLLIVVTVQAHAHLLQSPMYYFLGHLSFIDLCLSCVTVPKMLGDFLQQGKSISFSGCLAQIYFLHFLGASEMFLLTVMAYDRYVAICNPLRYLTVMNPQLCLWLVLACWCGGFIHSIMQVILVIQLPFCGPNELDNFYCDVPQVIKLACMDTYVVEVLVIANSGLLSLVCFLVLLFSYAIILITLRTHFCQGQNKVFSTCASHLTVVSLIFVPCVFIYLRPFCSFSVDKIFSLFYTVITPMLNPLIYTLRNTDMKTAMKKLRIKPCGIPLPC
Procedure, shortened: as §1

OR4S1 (Homo sapiens) = target: T5, OR4S1 (Homo sapiens) (UniProt Q8NGB4)
T5 sequence (whole entry): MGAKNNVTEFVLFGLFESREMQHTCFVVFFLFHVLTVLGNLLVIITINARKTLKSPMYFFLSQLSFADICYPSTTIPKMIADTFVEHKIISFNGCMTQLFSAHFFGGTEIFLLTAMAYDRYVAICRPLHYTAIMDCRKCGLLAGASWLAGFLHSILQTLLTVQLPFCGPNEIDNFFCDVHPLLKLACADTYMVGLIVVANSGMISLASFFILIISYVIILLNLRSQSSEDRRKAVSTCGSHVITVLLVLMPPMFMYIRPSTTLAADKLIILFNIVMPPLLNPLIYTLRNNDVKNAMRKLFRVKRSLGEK
Procedure, shortened: as §1

OR4N4C (Homo sapiens) = OR4N4C (Homo sapiens) (UniProt A0A096LPK9)
OR4N4C (Homo sapiens), sequence (A0A096LPK9 whole entry): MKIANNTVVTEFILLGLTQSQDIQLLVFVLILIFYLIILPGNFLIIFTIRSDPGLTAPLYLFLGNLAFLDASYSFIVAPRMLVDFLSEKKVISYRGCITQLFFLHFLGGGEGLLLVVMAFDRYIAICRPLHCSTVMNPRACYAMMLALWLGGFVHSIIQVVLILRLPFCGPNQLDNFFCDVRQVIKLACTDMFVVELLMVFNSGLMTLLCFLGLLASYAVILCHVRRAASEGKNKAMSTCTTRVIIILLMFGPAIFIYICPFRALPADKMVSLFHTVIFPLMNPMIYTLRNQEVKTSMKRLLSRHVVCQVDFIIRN
Procedure, shortened: as §1

OR4Q2 (Homo sapiens) = OR4Q2 (Homo sapiens) (UniProt P0C623)
OR4Q2 (Homo sapiens), sequence (P0C623 as listed by the source): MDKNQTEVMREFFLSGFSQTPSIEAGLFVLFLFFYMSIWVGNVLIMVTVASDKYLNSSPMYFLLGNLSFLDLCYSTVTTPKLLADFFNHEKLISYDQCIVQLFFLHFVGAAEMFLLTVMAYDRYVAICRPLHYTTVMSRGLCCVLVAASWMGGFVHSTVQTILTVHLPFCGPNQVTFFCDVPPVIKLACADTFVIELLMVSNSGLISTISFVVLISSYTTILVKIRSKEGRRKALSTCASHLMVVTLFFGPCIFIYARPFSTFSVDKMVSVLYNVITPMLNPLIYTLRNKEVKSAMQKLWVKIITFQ
Procedure, shortened: as §1

OR4N2 [1] = system: OR4N2
Procedure, shortened: as §1
Target sequence in this assay (as listed by the source): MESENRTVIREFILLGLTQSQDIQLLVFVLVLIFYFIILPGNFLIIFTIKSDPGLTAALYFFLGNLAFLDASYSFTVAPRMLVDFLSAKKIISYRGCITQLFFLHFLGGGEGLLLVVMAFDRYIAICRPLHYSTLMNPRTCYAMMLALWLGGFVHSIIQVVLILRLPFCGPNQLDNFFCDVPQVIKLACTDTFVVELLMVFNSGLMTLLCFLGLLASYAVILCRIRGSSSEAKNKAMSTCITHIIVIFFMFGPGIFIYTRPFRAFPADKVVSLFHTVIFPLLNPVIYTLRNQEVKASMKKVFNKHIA

OR4N2 [2] = system: T6, OR4N2; remark: listed apart in the source
T6 sequence (whole entry): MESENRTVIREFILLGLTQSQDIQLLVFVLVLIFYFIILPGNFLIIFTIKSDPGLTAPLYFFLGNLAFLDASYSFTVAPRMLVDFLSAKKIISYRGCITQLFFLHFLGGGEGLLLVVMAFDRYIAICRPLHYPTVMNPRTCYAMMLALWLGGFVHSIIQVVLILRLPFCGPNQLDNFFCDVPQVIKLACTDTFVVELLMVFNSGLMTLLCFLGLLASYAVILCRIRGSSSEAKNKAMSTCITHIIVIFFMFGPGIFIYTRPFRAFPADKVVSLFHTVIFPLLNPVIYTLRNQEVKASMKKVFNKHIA
Procedure, shortened: as §1

OR4Q3 T135A = system: T7, OR4Q3 T135A
T7 sequence (whole entry): T4 sequence (whole entry) with T135A
Procedure, shortened: as §1

Measured: odorant receptor agonist call

CCC(S)C(C)CO (configuration not stated)
inactive: OR4N4 (Homo sapiens) | OR4N5 (Homo sapiens) | OR4P4 (Homo sapiens) | OR4Q3 (Homo sapiens) | OR4S1 (Homo sapiens)

CC1CCCCCCCCCCCCC(=O)C1 (configuration not stated)
not listed: OR4N2 [1] | OR4N2 [2] | OR4Q3 T135A
inactive: all other assays above

CC(CO)CS (configuration not stated)
inactive: OR4N4 (Homo sapiens) | OR4N5 (Homo sapiens) | OR4P4 (Homo sapiens) | OR4Q3 (Homo sapiens) | OR4S1 (Homo sapiens)

O=c1ccc2ccccc2o1
inactive: OR4N2 [1] | OR4N2 [2]

CCCCC(S)C(C)CO (configuration not stated)
inactive: OR4N4 (Homo sapiens) | OR4N5 (Homo sapiens) | OR4P4 (Homo sapiens) | OR4Q3 (Homo sapiens) | OR4S1 (Homo sapiens)

CCCCCC(S)C(C)CO (configuration not stated)
inactive: OR4N4 (Homo sapiens) | OR4N5 (Homo sapiens) | OR4P4 (Homo sapiens) | OR4Q3 (Homo sapiens) | OR4S1 (Homo sapiens)

CCCC(S)CCOC(C)=O (configuration not stated)
not listed: OR4N4C (Homo sapiens) | OR4Q2 (Homo sapiens) | OR4N2 [1]
inactive: all other assays above

CC(=O)c1c(C)c([N+](=O)[O-])c(C(C)(C)C)c([N+](=O)[O-])c1C
not listed: OR4N2 [1] | OR4N2 [2] | OR4Q3 T135A
inactive: all other assays above

CC1=NC(C)C(C)S1 (configuration not stated)
not listed: OR4N4C (Homo sapiens) | OR4Q2 (Homo sapiens) | OR4N2 [1]
inactive: all other assays above

CC1=C(O)C(=O)OC1C (configuration not stated)
not listed: OR4N4C (Homo sapiens) | OR4Q2 (Homo sapiens) | OR4N2 [1]
inactive: all other assays above

CCCCCC(=O)C(C)C(C)=O (configuration not stated)
inactive: OR4N4 (Homo sapiens) | OR4N5 (Homo sapiens) | OR4P4 (Homo sapiens) | OR4Q3 (Homo sapiens) | OR4S1 (Homo sapiens)

CCC1OC(C)=C(O)C1=O (configuration not stated)
not listed: OR4N4C (Homo sapiens) | OR4Q2 (Homo sapiens) | OR4N2 [1]
inactive: all other assays above

CCC1OC(=O)C(O)=C1C (configuration not stated)
not listed: OR4N4C (Homo sapiens) | OR4Q2 (Homo sapiens) | OR4N2 [1]
inactive: all other assays above

CCCCCCC=CCCC=O
not listed: OR4N4C (Homo sapiens) | OR4Q2 (Homo sapiens) | OR4N2 [1]
inactive: all other assays above

CC1=C(O)C(=O)C(C)O1 (configuration not stated)
not listed: OR4N4C (Homo sapiens) | OR4Q2 (Homo sapiens) | OR4N2 [1]
inactive: all other assays above

Cc1cnc(C)c(C)n1
not listed: OR4N4C (Homo sapiens) | OR4Q2 (Homo sapiens) | OR4N2 [1]
inactive: all other assays above
